{
  "source": "ChEMBL document CHEMBL1152607",
  "about": "“Tetraiodobenzimidazoles are potent inhibitors of protein kinase CK2” (Bioorg Med Chem, 2009)",
  "key": {"[1]": {"experiment": "Inhibition of rat liver Casein kinase 2", "in_short": "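Ki from Lineweaver–Burk plots: peptide fixed, ATP increasing, with or without several inhibitor concentrations. Alternatively derived from IC50 via the Cheng–Prusoff relationship.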"}, "[2]": {"experiment": "(§1) Noncompetitive inhibition of rat liver Casein kinase 2 using 80 uM ATP and increasing phosphoacceptor substrate by Lineweaver-Burke plot"}, "Rattus norvegicus": {"species_on_record": "Rattus norvegicus", "experiment": "as §1"}},
  "note": "Calls of active or inactive are those of the source. No cut-off for these calls is given here.",
  "data": [
    {"smiles": "FC(F)(F)c1nc2c(I)c(I)c(I)c(I)c2[nH]1", "values": [
      {"measurement": "Ki", "setting": "[1]", "result": 120, "unit": "nM"}
    ]},
    {"smiles": "Clc1c(Cl)c(Cl)c2[nH]cnc2c1Cl", "values": [
      {"measurement": "Ki", "setting": "[2]", "result": 21000, "unit": "nM"}
    ]},
    {"smiles": "O=c1[nH]c2c(I)c(I)c(I)c(I)c2[nH]1", "values": [
      {"measurement": "Ki", "setting": "[1]", "result": 50, "unit": "nM"}
    ]},
    {"smiles": "O=C(O)CSc1nc2c(Br)c(Br)c(Br)c(Br)c2[nH]1", "values": [
      {"measurement": "Ki", "setting": "[1]", "result": 120, "unit": "nM"}
    ]},
    {"smiles": "FC(F)(F)c1nc2c(Br)c(Br)c(Br)c(Br)c2[nH]1", "values": [
      {"measurement": "Ki", "setting": "[1]", "result": 370, "unit": "nM"}
    ]},
    {"smiles": "Clc1nc2c(Br)c(Br)c(Br)c(Br)c2[nH]1", "values": [
      {"measurement": "Ki", "setting": "[1]", "result": 250, "unit": "nM"}
    ]},
    {"smiles": "CNC(=O)Cn1cnc2c(Br)c(Br)c(Br)c(Br)c21", "values": [
      {"measurement": "Ki", "setting": "[1]", "result": 1910, "unit": "nM"}
    ]},
    {"smiles": "CCc1nc2c(I)c(I)c(I)c(I)c2[nH]1", "values": [
      {"measurement": "Ki", "setting": "[1]", "result": 19, "unit": "nM"}
    ]},
    {"smiles": "Brc1nc2c(Br)c(Br)c(Br)c(Br)c2[nH]1", "values": [
      {"measurement": "Ki", "setting": "[1]", "result": 370, "unit": "nM"}
    ]},
    {"smiles": "Brc1c(I)c(Br)c2nc[nH]c2c1I", "values": [
      {"measurement": "Ki", "setting": "[1]", "result": 75, "unit": "nM"}
    ]},
    {"smiles": "O=c1[nH]c2c(Br)c(Br)c(Br)c(Br)c2[nH]1", "values": [
      {"measurement": "Ki", "setting": "[1]", "result": 180, "unit": "nM"}
    ]},
    {"smiles": "O=C(O)Cn1cnc2c(I)c(I)c(I)c(I)c21", "values": [
      {"measurement": "Ki", "setting": "[1]", "result": 140, "unit": "nM"}
    ]},
    {"smiles": "NNC(=O)Cn1cnc2c(Br)c(Br)c(Br)c(Br)c21", "values": [
      {"measurement": "Ki", "setting": "[1]", "result": 1510, "unit": "nM"}
    ]},
    {"smiles": "Ic1c(I)c(I)c2[nH]cnc2c1I", "values": [
      {"measurement": "Ki", "setting": "[1]", "result": 23, "unit": "nM"},
      {"measurement": "Activity", "setting": "Rattus norvegicus", "result": "Active"}
    ]},
    {"smiles": "S=c1[nH]c2c(I)c(I)c(I)c(I)c2[nH]1", "values": [
      {"measurement": "Ki", "setting": "[1]", "result": 50, "unit": "nM"}
    ]},
    {"smiles": "CNC(=O)Cn1cnc2c(I)c(I)c(I)c(I)c21", "values": [
      {"measurement": "Ki", "setting": "[1]", "result": 180, "unit": "nM"}
    ]},
    {"smiles": "NNC(=O)Cn1cnc2c(I)c(I)c(I)c(I)c21", "values": [
      {"measurement": "Ki", "setting": "[1]", "result": 160, "unit": "nM"}
    ]},
    {"smiles": "Brc1c(Br)c(Br)c2[nH]cnc2c1Br", "values": [
      {"measurement": "Ki", "setting": "[1]", "result": 300, "unit": "nM"}
    ]},
    {"smiles": "Cc1nc2c(I)c(I)c(I)c(I)c2[nH]1", "values": [
      {"measurement": "Ki", "setting": "[1]", "result": 24, "unit": "nM"}
    ]},
    {"smiles": "S=c1[nH]c2c(Br)c(Br)c(Br)c(Br)c2[nH]1", "values": [
      {"measurement": "Ki", "setting": "[1]", "result": 200, "unit": "nM"}
    ]},
    {"smiles": "NC(=O)Cn1cnc2c(I)c(I)c(I)c(I)c21", "values": [
      {"measurement": "Ki", "setting": "[1]", "result": 130, "unit": "nM"}
    ]},
    {"smiles": "NC(=O)Cn1cnc2c(Br)c(Br)c(Br)c(Br)c21", "values": [
      {"measurement": "Ki", "setting": "[1]", "result": 1450, "unit": "nM"}
    ]},
    {"smiles": "Brc1nc2c(I)c(I)c(I)c(I)c2[nH]1", "values": [
      {"measurement": "Ki", "setting": "[1]", "result": 90, "unit": "nM"}
    ]},
    {"smiles": "Brc1c(I)c(I)c2[nH]cnc2c1I", "values": [
      {"measurement": "Ki", "setting": "[1]", "result": 100, "unit": "nM"}
    ]},
    {"smiles": "Clc1c(Cl)c(I)c2[nH]cnc2c1I", "values": [
      {"measurement": "Ki", "setting": "[1]", "result": 460, "unit": "nM"}
    ]},
    {"smiles": "Clc1nc2c(I)c(I)c(I)c(I)c2[nH]1", "values": [
      {"measurement": "Ki", "setting": "[1]", "result": 120, "unit": "nM"}
    ]},
    {"smiles": "OCCNc1nc2c(Br)c(Br)c(Br)c(Br)c2[nH]1", "values": [
      {"measurement": "Ki", "setting": "[1]", "result": 140, "unit": "nM"}
    ]},
    {"smiles": "FC(F)(F)C(F)(F)c1nc2c(Br)c(Br)c(Br)c(Br)c2[nH]1", "values": [
      {"measurement": "Ki", "setting": "[1]", "result": 200, "unit": "nM"}
    ]},
    {"smiles": "Clc1c(I)c(Cl)c2nc[nH]c2c1I", "values": [
      {"measurement": "Ki", "setting": "[1]", "result": 590, "unit": "nM"}
    ]},
    {"smiles": "O=C(O)CSc1nc2c(I)c(I)c(I)c(I)c2[nH]1", "values": [
      {"measurement": "Ki", "setting": "[1]", "result": 54, "unit": "nM"}
    ]},
    {"smiles": "Clc1c(I)c(I)c2[nH]cnc2c1I", "values": [
      {"measurement": "Ki", "setting": "[1]", "result": 160, "unit": "nM"}
    ]},
    {"smiles": "OCCNc1nc2c(I)c(I)c(I)c(I)c2[nH]1", "values": [
      {"measurement": "Ki", "setting": "[1]", "result": 27, "unit": "nM"}
    ]},
    {"smiles": "Cc1nc2c(I)c(Cl)c(Cl)c(I)c2[nH]1", "values": [
      {"measurement": "Ki", "setting": "[1]", "result": 330, "unit": "nM"}
    ]},
    {"smiles": "O=C(O)Cn1cnc2c(Br)c(Br)c(Br)c(Br)c21", "values": [
      {"measurement": "Ki", "setting": "[1]", "result": 1340, "unit": "nM"}
    ]},
    {"smiles": "FC(F)(F)C(F)(F)c1nc2c(I)c(I)c(I)c(I)c2[nH]1", "values": [
      {"measurement": "Ki", "setting": "[1]", "result": 70, "unit": "nM"}
    ]}
  ]
}
